Measurements: PMC6244714 (European Journal of Drug Metabolism and Pharmacokinetics, 2018)
Values after ≈ are worked out from the molar mass of the structure shown. Read-outs that look alike come from different tables or passages of the source.

Experiments:
[1] = assay type: in vivo, human
[2] = assay type: in vivo, human; conditions: healthy subjects
Outline: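 Open-label, one-sequence, two-period crossover in healthy males and females aged 18–55 years with BMI 18.5–29.9 kg/m2. Period 1: single oral 100 mg tablet of test compound after an ≥8 h fast. Period 2: proton-pump inhibitor 40 mg once daily on Days 1–9, with test compound given 2 h after it on Day 7. Safety was assessed in all subjects dosed with test compound, using TEAE nature, frequency and severity, blood pressure, pulse, hematology, biochemistry, urinalysis and 12-lead ECG.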

gastric pH = conditions: omeprazole 40 mg once daily, healthy subjects; cited from earlier work
CYP2C19 = conditions: cited from earlier work
[3] = ref data on file, cited from earlier work
[4] = cited from earlier work
[5] = healthy volunteers; cited from earlier work

SMILES	AUC ([1]; human, plasma, po, 40 mg) [ng·h/mL]	mean trough ([1]; omeprazole 40 mg daily oral, Day 7 of Period 2, plasma) [ng/mL]	Total number of TEAEs reported [2]	gastric pH (gastric pH)	inhibitor of CYP2C19 (CYP2C19)	Overall safety and tolerability ([2]; 100 mg roxadustat alone or in combination with multiple daily oral doses of 40 mg omeprazole)	solubility ([3]; 50 mM potassium phosphate buffer at pH 7.5) [µg/mL]	in vitro solubility ([3]; pH ~ 5) [µg/mL]	solubility ([3]; simulated gastric fluid buffer at pH 1.2) [µg/mL]	terminal elimination half-life (t½) ([4]; after a single dose) [h]	time to maximum plasma concentration ([4]; after oral administration)	impact on Cmax or AUCinf of S- or R-warfarin [5]	substrate for CYP2C19 (CYP2C19; background statement, no reference given)
COc1ccc2[nH]c([S+]([O-])Cc3ncc(C)c(OC)c3C)nc2c1 (stereo not shown) [Omeprazole]	4230	0.494	eight	~ 5	inhibitor								
Cc1nc(C(=O)NCC(=O)O)c(O)c2ccc(Oc3ccccc3)cc12 [Roxadustat]						safe and well tolerated	3700 (≈ 10.5 mM)	6	1 (≈ 0.00284 mM)	12 to 14	approximately 2 h	does not impact	not a substrate
